Consider three compounds from ChEMBL document CHEMBL4270612, “Discovery of dual GyrB/ParE inhibitors active against Gram-negative bacteria” (Eur J Med Chem, 2018).

In brackets after ≈: the same amount, converted by molar mass. A value given as a limit tells only on which side of the number the result lay.

The subject of series [1] is Pseudomonas aeruginosa. Nature of the series: Antibacterial activity against Pseudomonas aeruginosa harboring MexABCDXY deletion mutant after 24 hrs by broth microdilution method. In kind it is functional. In outline: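 Broth microdilution per CLSI. Bacterial suspensions adjusted to 1×10^6 CFU/mL in cation-adjusted Mueller–Hinton broth, mixed 1:1 with 2-fold serial compound dilutions (final DMSO 2.5% v/v). Incubation 35 °C, 140 rpm, 24 h.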

In series [2] the test system is Acinetobacter baumannii. Kind of series: Antibacterial activity against Acinetobacter baumannii ARC3492 after 24 hrs by broth microdilution method. It counts as functional. The settings on record: ARC3492, 24 h. In outline:
(§1)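 Broth microdilution per CLSI. Bacterial suspension adjusted to 1×10^6 CFU/mL in cation-adjusted Mueller–Hinton broth and mixed 1:1 with 2-fold serial compound dilutions. Plates incubated at 35 °C with shaking at 140 rpm for 24 h.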

Series [3] is described as follows: Growth inhibition of human A549 cells. In kind it is cell-based.
Series [4] has as its system Pseudomonas aeruginosa. Nature of the series: Antibacterial activity against Pseudomonas aeruginosa ARC3514 after 24 hrs by broth microdilution method. It counts as functional. The settings on record: ARC3514, 24 h. In outline:
as §1

The test system of series [5] is Acinetobacter baumannii. Nature of the series: Antibacterial activity against Acinetobacter baumannii ARC3486 after 24 hrs by broth microdilution method. In kind it is functional. The settings on record: ARC3486, 24 h. In outline: (§2)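 Broth microdilution per CLSI. Bacterial suspension adjusted to 1×10^6 CFU/mL in cation-adjusted Mueller–Hinton broth and mixed 1:1 with 2-fold serial compound dilutions. Final DMSO 2.5% v/v. Plates incubated at 35 °C with shaking at 140 rpm for 24 h.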

Series [6] in a line: Dissociation constant, pKa of compound by pH metric method. It counts as physicochemical. The procedure, abridged:
(§3)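 Potentiometric (pH-metric) titration on an automated titrator, Gold Standard pH metric assay, run in triplicate.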

The subject of series [7] is Acinetobacter baumannii. Kind of series: Antibacterial activity against Acinetobacter baumannii ARC3659 after 24 hrs by broth microdilution method. In kind it is functional. The conditions noted are these: ARC3659, 24 h. In outline: as §2
Series [8] deals with Acinetobacter baumannii. Kind of series: Antibacterial activity against Acinetobacter baumannii ARC3657 after 24 hrs by broth microdilution method. The conditions noted are these: ARC3657, 24 h. In kind it is functional. The procedure, abridged: as §2
The subject of series [9] is Pseudomonas aeruginosa. Nature of the series: Antibacterial activity against Pseudomonas aeruginosa ARC3925 after 24 hrs by broth microdilution method. It counts as functional. The conditions noted are these: ARC3925, 24 h. The procedure, abridged: as §1
The subject of series [10] is Pseudomonas aeruginosa. Kind of series: Antibacterial activity against Pseudomonas aeruginosa ARC3612 after 24 hrs by broth microdilution method. In kind it is functional. The conditions noted are these: ARC3612, 24 h. The procedure, abridged:
as §2

The subject of series [11] is Pseudomonas aeruginosa. Nature of the series: Antibacterial activity against Pseudomonas aeruginosa ARC3606 after 24 hrs by broth microdilution method. The settings on record: ARC3606, 24 h. It counts as functional. In outline:
as §2

Series [12] has as its system Acinetobacter baumannii. Kind of series: Antibacterial activity against Acinetobacter baumannii ARC2782 after 24 hrs by broth microdilution method. The conditions noted are these: ARC2782, 24 h. In kind it is functional. In outline: as §2
The target of series [13] is DNA topoisomerase 4 subunit B (Escherichia coli K-12, UniProt P20083). Kind of series: Inhibition of Escherichia coli ParE.
Chain of DNA topoisomerase 4 subunit B (P20083 whole entry): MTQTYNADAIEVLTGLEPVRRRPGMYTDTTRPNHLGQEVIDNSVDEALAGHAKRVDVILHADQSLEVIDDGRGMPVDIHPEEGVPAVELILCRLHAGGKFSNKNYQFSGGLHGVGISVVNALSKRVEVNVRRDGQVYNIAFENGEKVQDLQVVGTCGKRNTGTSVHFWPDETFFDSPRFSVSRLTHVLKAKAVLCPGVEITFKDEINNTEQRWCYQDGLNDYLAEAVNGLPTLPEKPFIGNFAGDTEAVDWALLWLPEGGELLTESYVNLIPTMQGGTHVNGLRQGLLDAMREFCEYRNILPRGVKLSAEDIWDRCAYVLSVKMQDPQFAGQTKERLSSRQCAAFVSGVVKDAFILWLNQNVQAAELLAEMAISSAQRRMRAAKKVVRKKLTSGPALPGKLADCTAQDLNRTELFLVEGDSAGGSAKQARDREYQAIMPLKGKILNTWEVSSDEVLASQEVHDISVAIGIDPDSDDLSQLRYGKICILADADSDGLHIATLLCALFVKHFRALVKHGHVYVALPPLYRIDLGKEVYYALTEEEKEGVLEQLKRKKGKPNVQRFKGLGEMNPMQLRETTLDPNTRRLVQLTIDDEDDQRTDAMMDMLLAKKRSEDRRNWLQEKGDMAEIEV
For a further series, the system named is Escherichia coli. Kind of series: Antibacterial activity against Escherichia coli after 24 hrs by broth microdilution method. It counts as functional. The procedure, abridged:
as §2

The test system of series [14] is Pseudomonas aeruginosa. Nature of the series: Antibacterial activity against Pseudomonas aeruginosa ARC3505 after 24 hrs by broth microdilution method. In kind it is functional. The conditions noted are these: ARC3505, 24 h. The procedure, abridged:
as §2

Series [15] in a line: Protein binding in human plasma. It counts as ADME, cell-free. The conditions noted are these: read-out: PPB (converted).
Series [16] deals with Pseudomonas aeruginosa. Nature of the series: Antibacterial activity against Pseudomonas aeruginosa ARC3611 after 24 hrs by broth microdilution method. It counts as functional. The settings on record: ARC3611, 24 h. In outline: as §2
Series [17] has as its system Acinetobacter baumannii. Kind of series: Antibacterial activity against Acinetobacter baumannii ARC3489 after 24 hrs by broth microdilution method. It counts as functional. The settings on record: ARC3489, 24 h. The procedure, abridged: as §2
The subject of another series is Haemophilus influenzae. Kind of series: Antibacterial activity against Haemophilus influenzae ATCC 49247 after 24 hrs by broth microdilution method. In kind it is functional. The settings on record: ATCC 49247, 24 h. In outline:
as §2

The nature of series [18]: Dissociation constant, basic pKa of compound by pH metric method. It counts as physicochemical. The procedure, abridged: as §3
A short description of series [19]: Dissociation constant, acidic pKa of compound by pH metric method. In kind it is physicochemical. The procedure, abridged:
as §3

With `CCNC(=O)Nc1cc(-c2nc(C(F)(F)F)cs2)c(-c2cc3ncccc3nc2N2C3CCC2CN(C)C3)cn1`, the MIC amounted to 0.56 µg/mL (≈ 0.985 µM) with Pseudomonas aeruginosa [1]; 2 µg/mL (≈ 3.52 µM) in the series with Acinetobacter baumannii [2]; 8 µg/mL (≈ 14.1 µM) with Pseudomonas aeruginosa [4]; 2 µg/mL (≈ 3.52 µM) in the series on Acinetobacter baumannii [5]; 2 µg/mL (≈ 3.52 µM) with Acinetobacter baumannii [7]; 4 µg/mL (≈ 7.03 µM) against Acinetobacter baumannii [8]. The MIC against Pseudomonas aeruginosa [9] came out at 16 µg/mL (≈ 28.1 µM); against Pseudomonas aeruginosa [10], 32 µg/mL (≈ 56.3 µM); with Pseudomonas aeruginosa [11], 32 µg/mL (≈ 56.3 µM); in the series on Acinetobacter baumannii [12], 2 µg/mL (≈ 3.52 µM); against Escherichia coli, 2.27 µg/mL (≈ 3.99 µM); in the series on Pseudomonas aeruginosa [14], 32 µg/mL (≈ 56.3 µM). Also, the MIC is 8 µg/mL (≈ 14.1 µM) against Pseudomonas aeruginosa [16], 2 µg/mL (≈ 3.52 µM) in the series on Acinetobacter baumannii [17] and 0.25 µg/mL (≈ 0.44 µM) against Haemophilus influenzae. Further, in [3], the GI50 was above 25000 nM. In [6], this compound returned a pKa of 7.8. In series [13], this compound showed a half-inhibitory concentration (IC50) of 14 nM. In series [15], the fraction unbound is 0.03.

With `CCNC(=O)Nc1cc(-c2nc(C(F)(F)F)cs2)c(-c2cc(-c3n[nH]c(=O)o3)cnc2N2C3CCC2CN(C)C3)cn1`, the MIC with Pseudomonas aeruginosa [1] came to 0.3 µg/mL (≈ 0.499 µM); in the series with Acinetobacter baumannii [2] it was 1 µg/mL (≈ 1.66 µM); with Pseudomonas aeruginosa [4] it was 4 µg/mL (≈ 6.65 µM); in the series on Acinetobacter baumannii [5], 2 µg/mL (≈ 3.32 µM); against Acinetobacter baumannii [7] it was 1 µg/mL (≈ 1.66 µM); in the series on Acinetobacter baumannii [8] it was 2 µg/mL (≈ 3.32 µM). The MIC in the series on Pseudomonas aeruginosa [9] stood at 8 µg/mL (≈ 13.3 µM); in the series with Pseudomonas aeruginosa [10], 8 µg/mL (≈ 13.3 µM); with Pseudomonas aeruginosa [11] it was 8 µg/mL (≈ 13.3 µM); against Acinetobacter baumannii [12] it was 1 µg/mL (≈ 1.66 µM); with Escherichia coli, 1.2 µg/mL (≈ 1.99 µM); in the series on Pseudomonas aeruginosa [14], 8 µg/mL (≈ 13.3 µM). Besides, the values for the MIC with Pseudomonas aeruginosa [16], in the series on Acinetobacter baumannii [17] and against Haemophilus influenzae were 4 µg/mL (≈ 6.65 µM), 1 µg/mL (≈ 1.66 µM) and below 0.06 µg/mL, respectively. The compound further registered a 50% growth inhibitory concentration (GI50) in series [3] above 40000 nM. Also, in series [13], the IC50 was 4 nM. Moreover, the pKa in series [18] came out at 7.8; in series [19] it was 6.7. Besides, in [15], the fraction unbound is 0.211.

With `CCNC(=O)Nc1cc(-c2nc(C3CC3)cs2)c(-c2cc(-c3n[nH]c(=O)o3)cnc2N2C3CCC2CN(C)C3)cn1`, the MIC is 0.23 µg/mL (≈ 0.401 µM) against Pseudomonas aeruginosa [1]; 1 µg/mL (≈ 1.74 µM) with Acinetobacter baumannii [2]; 2 µg/mL (≈ 3.49 µM) against Pseudomonas aeruginosa [4]; 2 µg/mL (≈ 3.49 µM) in the series on Acinetobacter baumannii [5]; 1 µg/mL (≈ 1.74 µM) with Acinetobacter baumannii [7]; 2 µg/mL (≈ 3.49 µM) in the series on Acinetobacter baumannii [8]. The MIC against Pseudomonas aeruginosa [9] was 4 µg/mL (≈ 6.97 µM); in the series on Pseudomonas aeruginosa [10], 4 µg/mL (≈ 6.97 µM); against Pseudomonas aeruginosa [11], 4 µg/mL (≈ 6.97 µM); with Acinetobacter baumannii [12], 1 µg/mL (≈ 1.74 µM); in the series on Escherichia coli it was 0.57 µg/mL (≈ 0.994 µM); with Pseudomonas aeruginosa [14], 4 µg/mL (≈ 6.97 µM). Also, the figures for the MIC in the series with Pseudomonas aeruginosa [16], in the series with Acinetobacter baumannii [17] and with Haemophilus influenzae were 4 µg/mL (≈ 6.97 µM), 1 µg/mL (≈ 1.74 µM) and below 0.06 µg/mL, respectively. This compound registered a concentration for 50% growth inhibition (GI50) in [3] above 25000 nM. The compound also displayed a half-inhibitory concentration (IC50) in series [13] of 3 nM. Besides, the figures for the pKa in [18] and in series [19] were 7.9 and 6.7, respectively. In series [15], the fraction unbound is 0.149.
